Test results: article PMC2907921 (Cancer cell, 2010)

Legend:
COX-1 and COX-2 = assay: COX Fluorescent Activity Assay; format: biochemical
RXRα/Δ80 tumor = RXRα/Δ80 tumor growth in nude mice; format: in vivo, Nude mice (BALB/c); conditions: 60 mg/kg intraperitoneally, two weeks
RXRα LBD = molecular target: T1, RXRα LBD (Homo sapiens, UniProt P19793); assay: Competition ligand-binding assay with [3H]9-cis-RA; conditions: Sulindac analogs
T1 sequence (P19793 227-458 limits assumed): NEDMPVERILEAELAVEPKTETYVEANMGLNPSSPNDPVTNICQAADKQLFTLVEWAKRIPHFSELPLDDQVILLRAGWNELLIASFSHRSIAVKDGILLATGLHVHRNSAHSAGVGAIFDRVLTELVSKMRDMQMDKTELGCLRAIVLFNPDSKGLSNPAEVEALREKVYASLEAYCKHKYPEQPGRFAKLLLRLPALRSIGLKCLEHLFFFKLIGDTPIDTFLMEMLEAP
Method in brief: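 Competitive binding: RXR ligand-binding domain incubated with [3H]-9-cis-RA, with or without unlabeled 9-cis-RA or test compound. Bound radioligand was quantified by liquid scintillation counting.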

[1] = tested on: prostaglandin E2 (PGE2) production, A549 cells; assay: Prostaglandin E2 production; format: cell-based
Method in brief: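 A549 cells were stimulated with TNFα 10 ng/ml for 24 hr, then exposed to test compound for 30 min. PGE2 was measured by enzyme immunoassay kit and expressed as the ratio of PGE2 with compound to PGE2 with vehicle.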

[2] = tested on: HeLa/RXRα/1–134 and RXRα/Δ80 cells; assay: Colony formation; format: cell-based; conditions: 25 μM
Method in brief: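 Clonogenic survival of HeLa stably expressing RXRα/1–134, and of SW480 or HCT116 stably expressing GFP-RXRα/Δ80. Cells were grown in 6-well plates for 5 days, then exposed to 25 μM test compound in 0.5% serum medium for 3 days. Colonies were fixed with 4% paraformaldehyde and stained with 0.1% crystal violet.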

AKT activation = AKT activation by immunoblotting; format: cell-based; conditions: 50 μM
Method in brief: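 Immunoblot for Ser473-phospho-AKT. Cells were serum-starved overnight and exposed to 100 μM test compound for 1 hr. In TNFα arms, cells were pretreated with compound (100 μM in A549, 50 μM in PC3) for 1 hr and then given TNFα 10 ng/ml for 30 min. Some cells were transfected with RXRα, RARγ or control siRNA for 48 hr beforehand. Compound was dissolved in DMSO.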

[3] = tested on: cancer cell lines (HepG2, ZR-75-1); assay: PARP cleavage and caspase-8 activation by immunoblotting; format: cell-based
Method in brief: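 Immunoblot for PARP cleavage and cleaved caspase-8 (p43/p41). ZR-75-1 cells were exposed to TNFα and/or test compound (50 or 75 μM) for 6 hr. HepG2 cells in 1% FBS medium received TNFα 10 ng/ml and/or 75 μM compound for 4 hr. Some cells were pretreated with 1 μM SR11237 for 1 hr.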

tRXRα/p85α interaction = molecular target: T2, tRXRα/p85α interaction (Homo sapiens, UniProt P19793); assay: tRXRα/p85α interaction by co-immunoprecipitation; format: cell-based; conditions: A549 cells, 50 μM, absence or presence of TNFα
T2 sequence (P19793 81-462 limits assumed): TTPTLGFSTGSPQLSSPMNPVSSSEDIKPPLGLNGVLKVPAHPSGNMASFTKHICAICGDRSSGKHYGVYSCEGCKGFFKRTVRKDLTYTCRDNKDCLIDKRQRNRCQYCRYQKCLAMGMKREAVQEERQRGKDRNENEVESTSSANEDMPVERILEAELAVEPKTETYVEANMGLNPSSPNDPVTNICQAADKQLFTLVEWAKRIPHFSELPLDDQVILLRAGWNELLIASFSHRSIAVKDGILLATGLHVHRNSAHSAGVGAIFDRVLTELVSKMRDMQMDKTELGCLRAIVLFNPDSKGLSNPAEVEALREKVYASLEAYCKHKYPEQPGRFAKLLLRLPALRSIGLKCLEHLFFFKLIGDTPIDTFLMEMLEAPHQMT
Method in brief: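 Two co-immunoprecipitation set-ups in A549 cells. (a) Endogenous protein: cells received TNFα 10 ng/ml and/or 100 μM test compound for 30 min, then were immunoprecipitated with the C-terminal ΔN197 RXRα antibody and blotted for p85α. (b) Transfected Flag-p85α and Myc-RXRα/Δ80: cells were pretreated with 50 μM compound for 1 hr, then given TNFα for 30 min, and immunoprecipitated with anti-Flag.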

COX = conditions: ref Haanen, 2001; cited from earlier work

Row | SMILES | Inhibition of COX activities (COX-1 and COX-2) | Inhibition of RXRα/Δ80 tumor growth, compared with Sulindac (RXRα/Δ80 tumor) | RXRα-binding activity (RXRα LBD) | Inhibition of constitutive and TNFα or IL-1β-induced PGE2 production [1] | Colony formation [2] | Inhibition of RA- and TNFα-induced AKT activation, compared with Sulindac (AKT activation) | PARP cleavage with TNFα, compared with Sulindac ([3]; ZR-75-1 cells, K-80003 50 μM, Sulindac 75 μM, 6 hr) | PARP cleavage and caspase-8 activation, with TNFα ([3]; various cancer cell lines) | Interaction of RXRα/Δ80 with p85α, compared with Sulindac (tRXRα/p85α interaction) | COX-inhibiting activity (COX)
1 | CC1=C(CC(=O)O)c2cc(F)ccc2/C1=C\c1ccc(C(C)C)cc1 [K-80003] | no detectable inhibition | much more potent inhibitory effect than Sulindac | most potent | failed to inhibit | almost completely suppressed | much more effective than Sulindac | more effective than Sulindac | synergistically induced PARP cleavage and caspase-8 activation | more potently inhibited | –
2 | CC1=C(CC(=O)O)c2cc(F)ccc2/C1=C\c1ccc(S(C)(=O)=O)cc1 [sulindac sulfone] | – | – | – | – | – | – | – | – | – | no COX-inhibiting activity
3 | CC1=C(CC(=O)O)c2cc(F)ccc2/C1=C/c1ccc([S+](C)[O-])cc1 (centres unmarked) [sulindac sulfoxide] | – | – | – | – | – | – | – | – | – | no COX-inhibiting activity
